Results from ChEMBL document CHEMBL3352181, “Novel phenyl and pyridyl substituted derivatives of isoindolines: Synthesis, antitumor activity and DNA binding features” (Eur J Med Chem, 2014).
Activity calls are given as the source filed them. The calls are words filed in the database; no cut-off is given here.

Assays:
BJ = assay: Antiproliferative activity against human BJ cells assessed as inhibition of cell proliferation after 72 hrs by MTT assay; format: cell-based; conditions: 72 h
Method in brief: (§1)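 Cells grown as monolayers in DMEM with 10% FBS, 2 mM L-glutamine, penicillin/streptomycin, 37 °C, 5% CO2. Seeded at 5000/well on day 0. Compounds added after 24 h as five serial dilutions (0,01 to 100 µM), DMSO ≤0.1%, then 72 h. MTT read-out converted to percentage growth. IC50 by linear regression; quadruplicates in three experiments.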

Calf thymus DNA [1] = assay: Binding affinity to calf thymus DNA at 50 uM circular dichroism spectroscopy; format: nucleic-acid assay; conditions: Bos taurus
Method in brief: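 CD spectra recorded from 480 to 230 nm, 10 mm path, 20 °C, in BPE buffer. CT-DNA (50 µM) incubated with compound rising from 1 to 60 µM or to 80 µM. Compound without DNA served as the control for intrinsic CD.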

Calf thymus DNA [2] = assay: Binding affinity to calf thymus DNA assessed as change in melting temperature at drug/ base pair ratio of 0.5 by spectrophotometry; format: nucleic-acid assay; conditions: Bos taurus
Method in brief: (§2)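 CT-DNA absorbance followed at 260 nm from 20 to 100 °C, rising 1 °C per min, in BPE buffer, with or without compound at drug/base-pair ratio 0.25 or 0.5. Tm taken as midpoint of the hyperchromic transition from first-derivative plots. ΔTm is Tm with compound minus Tm of DNA alone.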

HeLa = assay: Antiproliferative activity against human HeLa cells assessed as inhibition of cell proliferation after 72 hrs by MTT assay; format: functional, cell-based; method in brief: as §1
SW-620 [3] = assay: Induction of cell cycle arrest on human SW620 cells assessed as accumulation at G1 phase at 50 uM after 48 hrs by propidium iodide staining based flow cytometry (reference value: 38.1 +/- 1.1%); format: functional; conditions: in the assay text read “after 24 hrs” for “after 48 hrs”
Method in brief: (§3)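 HepG2 or SW620 cells were seeded at 25000 per well. After 24 h they were treated, then harvested 24 or 48 h later. Attached cells were trypsinized, pooled with floating cells, PBS-washed and fixed in 70% ethanol. Cells were stained with PI 1 µg/mL plus RNase A 0.2 µg/mL, and 10 000 events were acquired by flow cytometry. Phase percentages come from DNA histograms, in duplicate, with ANOVA at p < 0.05.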

SW-620 [4] = assay: Induction of cell cycle arrest on human SW620 cells assessed as accumulation at subG1 phase at 20 uM after 48 hrs by propidium iodide staining based flow cytometry (reference value: 12.1 +/- 0.3%); format: functional; conditions: in the assay text read “after 24 hrs” for “after 48 hrs”; method in brief: as §3
SW-620 [5] = assay: Induction of cell cycle arrest on human SW620 cells assessed as accumulation at subG1 phase at 50 uM after 48 hrs by propidium iodide staining based flow cytometry (reference value: 12.1 +/- 0.3%); format: functional; conditions: in the assay text read “after 24 hrs” for “after 48 hrs”; method in brief: as §3
[6] = molecular target: T1, DNA topoisomerase 1 (Homo sapiens) (UniProt P11387); assay: Inhibition of human topoisomerase 1 assessed as topoisomerase poison activity by measuring generation of open circular DNA using supercoiled pUC19 DNA at 5 to 50 uM by agarose gel electrophoresis
T1 sequence (whole entry): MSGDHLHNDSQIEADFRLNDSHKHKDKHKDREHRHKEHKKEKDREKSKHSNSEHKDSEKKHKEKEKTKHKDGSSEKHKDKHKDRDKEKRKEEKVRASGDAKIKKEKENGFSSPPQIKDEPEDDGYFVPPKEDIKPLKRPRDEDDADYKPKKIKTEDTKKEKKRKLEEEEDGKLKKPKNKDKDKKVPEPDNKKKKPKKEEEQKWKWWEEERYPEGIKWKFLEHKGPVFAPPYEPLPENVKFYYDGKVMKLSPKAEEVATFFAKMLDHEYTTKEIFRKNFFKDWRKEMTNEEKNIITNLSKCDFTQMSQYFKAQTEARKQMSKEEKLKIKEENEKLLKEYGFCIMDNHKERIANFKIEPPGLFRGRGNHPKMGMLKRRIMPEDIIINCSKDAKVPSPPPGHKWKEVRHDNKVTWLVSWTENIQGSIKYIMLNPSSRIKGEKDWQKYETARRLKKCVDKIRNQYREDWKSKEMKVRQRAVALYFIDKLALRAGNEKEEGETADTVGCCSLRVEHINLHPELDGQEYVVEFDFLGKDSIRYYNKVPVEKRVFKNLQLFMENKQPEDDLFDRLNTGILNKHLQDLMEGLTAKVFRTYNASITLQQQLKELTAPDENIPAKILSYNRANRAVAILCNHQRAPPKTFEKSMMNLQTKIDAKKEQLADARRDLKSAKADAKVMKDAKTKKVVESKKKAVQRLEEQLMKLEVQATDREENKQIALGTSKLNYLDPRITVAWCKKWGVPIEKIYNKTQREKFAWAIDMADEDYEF
Method in brief: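 Supercoiled pUC19 plasmid was incubated with human topoisomerase I and graded compound concentrations. Reactions were stopped with SDS and proteinase K. DNA forms were resolved on 1% agarose in TBE (2 h, 120 V), post-stained with ethidium bromide and photographed under UV. Poisoning was read as appearance of nicked DNA, with camptothecin as the positive control.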

SW-620 [7] = assay: (§4) Antiproliferative activity against human SW620 cells assessed as inhibition of cell proliferation after 72 hrs by MTT assay; format: functional, cell-based; method in brief: as §1
[8] = as §4; format: functional, cell-based, SW-620; conditions: Homo sapiens, SW-620, 72 h; method in brief: as §1
Nucleic Acid = assay: Induction of DNA intercalation in supercoiled pUC19 DNA in presence of human topoisomerase 1 assessed as effect on topoisomerase 1-mediated DNA relaxation at 5 to 50 uM by agarose gel electrophoresis; format: nucleic-acid assay; conditions: Escherichia coli
Method in brief: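 Supercoiled pUC19 incubated with human topoisomerase I and graded compound concentrations. Stopped with SDS/proteinase K. DNA forms resolved on 1% agarose in TBE, 2 h at 120 V, stained post-run with ethidium bromide and viewed under UV. Camptothecin was the topo I poison control.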

Calf thymus DNA [9] = assay: Binding affinity to calf thymus DNA assessed as change in melting temperature at drug/ base pair ratio of 0.25 by spectrophotometry; format: nucleic-acid assay; conditions: Bos taurus; method in brief: as §2
SW-620 [10] = assay: Induction of cell cycle arrest on human SW620 cells assessed as accumulation at S phase at 20 uM after 48 hrs by propidium iodide staining based flow cytometry (reference value: 39.4 +/- 0.2%); format: functional; conditions: in the assay text read “after 24 hrs” for “after 48 hrs”; method in brief: as §3
SW-620 [11] = assay: Induction of cell cycle arrest on human SW620 cells assessed as accumulation at G2/M phase at 20 uM after 48 hrs by propidium iodide staining based flow cytometry (reference value: 22.5 +/- 0.9%); format: functional; conditions: in the assay text read “after 24 hrs” for “after 48 hrs”; method in brief: as §3
SW-620 [12] = assay: Induction of cell cycle arrest on human SW620 cells assessed as accumulation at G2/M phase at 50 uM after 48 hrs by propidium iodide staining based flow cytometry (reference value: 22.5 +/- 0.9%); format: functional; conditions: in the assay text read “after 24 hrs” for “after 48 hrs”; method in brief: as §3
SW-620 [13] = assay: Induction of apoptosis in human SW620 cells assessed as enlarged cells level at 50 uM after 24 hrs by Annexin V-Fluos staining based fluorescent microscopy; format: functional, cell-based
Method in brief: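 Cells seeded on chamber slides at 4000 per well and treated 24 h (HepG2 at 25 or 50 µM; SW620 at 50 µM). Incubated 15 min with Annexin V-Fluos reagent plus propidium iodide, washed in PBS, and examined by fluorescence microscopy for morphology and labelling.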

MCF7 = assay: Antiproliferative activity against human MCF7 cells assessed as inhibition of cell proliferation after 72 hrs by MTT assay; format: functional, cell-based; method in brief: as §1
SW-620 [14] = assay: Induction of cell cycle arrest on human SW620 cells assessed as accumulation at G1 phase at 20 uM after 48 hrs by propidium iodide staining based flow cytometry (reference value: 38.1 +/- 1.1%); format: functional; conditions: in the assay text read “after 24 hrs” for “after 48 hrs”; method in brief: as §3
HepG2 = assay: Antiproliferative activity against human HepG2 cells assessed as inhibition of cell proliferation after 72 hrs by MTT assay; format: functional, cell-based; method in brief: as §1
SW-620 [15] = assay: Induction of cell cycle arrest on human SW620 cells assessed as accumulation at S phase at 50 uM after 48 hrs by propidium iodide staining based flow cytometry (reference value: 39.4 +/- 0.2%); format: functional; conditions: in the assay text read “after 24 hrs” for “after 48 hrs”; method in brief: as §3

Activity (Calf thymus DNA [1]): Active
ΔTm (Calf thymus DNA [2]): 17.3 °C
IC50 (HeLa; Homo sapiens, HeLa, 72 h): 6.25 µM
Activity (Nucleic Acid): Active
ΔTm (Calf thymus DNA [9]): 12.2 °C
IC50 (MCF7; Homo sapiens, MCF7, 72 h): 3.76 µM
IC50 (HepG2; HepG2, 72 h): 20.5 µM
Structure (SMILES): Cl.c1ccc2c(c1)CN(c1ccc(C3=NCCN3)nc1)/C2=N/c1ccc(C2=NCCN2)nc1
IC50 (BJ; Homo sapiens, BJ): 4.26 µM
inhibition (INH) (BJ; human, bj): Dose-dependent effect
inhibition (HeLa): Dose-dependent effect
Activity (SW-620 [3]): 22.1%
Activity (SW-620 [4]): 7.5%
Activity (SW-620 [5]): 7.8%
inhibition [6]: inactive
inhibition (SW-620 [7]): Dose-dependent effect
IC50 [8]: 5.26 µM
Activity (SW-620 [10]): 40.4%
Activity (SW-620 [11]): 40%
Activity (SW-620 [12]): 41.7%
Activity (SW-620 [13]): Active
inhibition (MCF7): Dose-dependent effect
Activity (SW-620 [14]): 19.6%
inhibition (HepG2): Dose-dependent effect
Activity (SW-620 [15]): 36.2%
